Compound activity as filed in PubChem.
Neddyl block – cullin neddylation inhibition. TR-FRET cullin neddylation, biochemical. calls only at 25 µM. 0.58% of 360,000 active. AID 651699; in the data active = inhibition above about 36%
KLK7 zymogen act – proKLK7 (human) activation, primary screen; P49862; purified proKLK7, EDANS-DABCYL substrate fluorescence; 100% is mature enzyme control, 0% vehicle; activation, % at 7 µM; 0.9% of 370,000 active; AID 652039;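 active = activation above the mean of all tested compounds plus 3 SD, computed per campaign excluding outliers beyond control limits, cut at about 13% in these data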
Target sequence (P49862 whole entry, looked up): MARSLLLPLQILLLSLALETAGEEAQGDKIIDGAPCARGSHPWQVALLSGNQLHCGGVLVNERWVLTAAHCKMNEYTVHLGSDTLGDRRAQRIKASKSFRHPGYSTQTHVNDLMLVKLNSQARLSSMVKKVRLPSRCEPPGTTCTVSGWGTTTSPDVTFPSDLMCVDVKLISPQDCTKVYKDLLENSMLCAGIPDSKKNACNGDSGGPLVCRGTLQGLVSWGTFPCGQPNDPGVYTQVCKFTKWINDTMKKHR
MT1-MMP act inh – blocks activation of human MT1-MMP; P50281; HT1080 RFP-PRO-GFP cells, GFP/RFP ratio fluorescence, overnight; percent of plate control window, DMSO zero; GFP/RFP ratio change, % at 20 µM; 0.061% of 360,000 active;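 active = GFP/RFP ratio change of at least 30% with cell ATP level not reduced by more than half and red fluorescence within 50% of control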
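Test system: HT1080 cells expressing an RFP-PRO-GFP fluorescent reporter construct / Compound dosing: single-point 20 µM compound, 1% DMSO / Schedule: cells overnight before dosing, compound overnight, 37 °C, 5% CO2 / Evaluation: GFP/RFP fluorescence ratio / Control set: DMSO and RFP-L50D-GFP cell wells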
DDE Tn7 FP inh – DD(E)-Tn7 binding inhibition, primary FP screen. inhibition, % at 8.3 µM. FP displacement of FITC-Tn7 peptide from fibrin DD(E); 0% = median of compound wells per plate. 0.13% of 370,000 active. AID 720508;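 active = inhibition above the mean of compounds falling within the control limits plus 3 SD of them, cut at about 14% in these data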;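 note: 0% = plate median of compound wells and 100% = 10 µM Aha-Tn7 peptide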
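Assay system: human fibrin DD(E) protein / Input: 2 µM fibrin DD(E) / Benchmarks: high control of 10 µM Aha-Tn7 peptide / Measured by: fluorescence polarization of the labelled Tn7 tracer / Medium: Tris buffer with calcium and detergent, pH 7.8 / Timing: 10 min compound pre-incubation, 3 h probe incubation at room temperature / Repeats: one replicate per compound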
DDE Tn6 FP inh – inhibitors of Tn6 peptide binding to human fibrin DD(E) | P02675 | Fibrin DD(E) TRITC-Tn6 fluorescence polarization displacement | inhibition, % at 8.3 µM | 0.21% of 370,000 active;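 active = inhibition above a per-campaign cutoff: mean of compounds within control limits plus 3 SD, cut at about 15% in these data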;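 note: 0% = median of all compound wells on the plate and 100% = blocking peptide control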
SKN-1 block – inhibitors of C. elegans SKN-1 | 0.49% of 360,000 active | inhibition, % at 21.8 µM | C. elegans VP596 Pgst-4::GFP/RFP ratio, acrylamide-induced, 24 h;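 active = interference check ratio from 0.5 to 1.5 plus GFP to RFP signal ratio inhibition reaching or exceeding a fixed threshold, cut at about 30% in these data, passing the limit was not always enough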
KLK7 act conf – proKLK7 activation, confirmation; shares compounds with KLK7 zymogen act; purified proKLK7, EDANS-DABCYL substrate fluorescence; scaled: vehicle 0, mature enzyme 100; activation, % at 7 µM; 68% of 3,200 active; AID 686949;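 active = activation, as change over the incubation, above the mean of all tested compounds plus 3 SD, cut at about 13% in these data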
EDANS-DABCYL int – counter-screen for kallikrein-7 activators: EDANS-DABCYL optical interference; shares compounds with KLK7 zymogen act; EDANS-DABCYL substrate fluorescence interference, no enzyme, 4 h; solvent 0%, active enzyme control 100%; activation, % at 7 µM; 80% of 3,200 active;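 active = activation above the all-compound mean plus 3 SD, ignoring values outside control-based bounds, cut at about 4.8% in these data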;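 note: value is the 4 h activation minus the activation read at time zero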
EDANS interf – counter-screen for kallikrein-7 activators: EDANS-DABCYL interference, dose response; EDANS-DABCYL peptide fluorescence interference, no enzyme; 20% of 250 active; EC50, µM; shares compounds with KLK7 zymogen act; AID 720493;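 active = compounds that raise the fluorescence signal in this interference counterscreen, with EC50 at or below 10 µM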;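 note: intact quenched peptide substrate alone read at 355 nm excitation and 520 nm emission; signal is fluorescence gain from T0 to T4 after four hours at room temperature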
Numbers without * were called inactive; i = inactive; nt = no result given; + = active, no number. In the library only some 2.2% were active in any assay of this set; here they are far more common.

SMILES	Neddyl block	KLK7 zymogen act	MT1-MMP act inh	DDE Tn7 FP inh	DDE Tn6 FP inh	SKN-1 block	KLK7 act conf	EDANS-DABCYL int	others
CCCC(c1nnnn1Cc1ccco1)N1CCN(C2CCCC2)CC1 (stereo not drawn)	i	0	3	-2	-2	-4	nt	nt
COc1ccccc1CNC(=O)CCCC(=O)n1nc(C)c2ccccc21	i	0	1	-1	-7	-3	nt	nt
CCn1cc(C2C(C(=O)Nc3cc(C)ccn3)=C(C)NC3=C2C(=O)CC(C)(C)C3)c(C)n1 (stereo not drawn)	nt	20*	-3	4	4	7	8	15*
CCOC(=O)c1ccc(Nc2ccc(C(C)=O)cc2)cc1	nt	-1	-1	-6	-3	8	nt	nt
CN(C)C(=O)c1cccc(-c2cnc3cccnn23)c1	nt	45*	-4	0	-1	12	59*	59*
CN(C)CCCNC(=O)C[C@H]1C[C@H](C(=O)N2CCCCC2)[C@@]2(CCc3ccccc3)c3[nH]c4cc(-c5ccco5)ccc4c3CCN2C1=O	nt	46*	2	4	-2	2	41*	52*
O=C(O)c1ccccc1/C=N/NC(=O)c1cc(-c2ccco2)nc2ccccc12	+	15*	-1	7	4	-1	29*	31*
COc1cc(/C=N\NC(=O)c2c(C)nc3cc(C)ccn23)ccc1O	i	0	10	2	4	10	nt	nt
COC(=O)CS(=O)(=O)c1cccc2cccnc12	i	16*	-1	-10	4	6	13*	13*
COc1ccc(CC(=O)Nc2sc3c(c2C#N)CC(C)(C)NC3(C)C)cc1OC	i	-1	-2	12	-3	4	nt	nt
C=CCNC(=O)c1cc2cc(Cl)ccc2nc1N	nt	18*	1	-2	-1	-10	16*	14*
COc1ccc(CC(=O)N2CCc3cc(OC)c(OC)cc3C2O)cc1OC (stereo not drawn)	nt	14*	-1	6	3	12	5	4.1*
COc1ccc(CCNC(=O)c2oc3ccc(OC)cc3c2C)cc1	i	1	0	4	-1	-9	nt	nt
O=c1c2ccccc2oc2cc(NCCCN3CCOCC3)ccc12	nt	75*	0	1	2	-1	65*	64*
c1ccc(CCNc2ccnc3cc4ccccc4cc23)cc1	nt	32*	8	-6	-1	3	-36	-52
COC(=O)C1=CN(CC2CCCO2)C=C(C(=O)OC)C1c1cc(OC)c(OC)c(OC)c1 (stereo not drawn)	nt	16*	-1	1	6	-7	0	0
N#Cc1c(C(F)(F)F)cc(C2CC2)[nH]c1=O	nt	18*	-3	-11	3	3	16*	23*
Cc1ccccc1-c1cc(C(=O)NCc2ccc(OC(F)(F)F)cc2)n(CC2CC(c3cccnc3)=NO2)n1 (stereo not drawn)	i	0	nt	-5	1	-6	nt	nt
c1ccc(C2Nc3ccccc3-c3nc4ccccc4n32)nc1 (stereo not drawn)	nt	36*	5	-2	-6	-19	14*	16*
O=C(COC(=O)c1cc(Cl)ccc1O)NCC1CCCO1 (stereo not drawn)	i	46*	1	-2	-1	-1	80*	83*
CN1CCN(c2ccccc2NC(=O)c2cc3c(s2)-c2ccccc2OC3)CC1	i	0	-7	-6	3	1	nt	nt
OCC1(Cc2ccccc2)CCN(Cc2cnc(-c3ccc(Cl)cc3)nc2)CC1	i	1	-7	0	7	0	nt	nt
COc1ccc(C(C)=O)c2c1OCCO2	i	-1	-1	-4	-8	-22	nt	nt
O=C(O)c1cn(-c2ccc(F)cc2)c2cc(N3CCNCC3)c(F)cc2c1=O	nt	15*	-8	3	-2	-4	6	4
Cc1ccc(NC(=O)c2cccc(S(=O)(=O)NCc3ccccc3)c2)nc1	i	0	4	6	0	14	nt	nt
SMILES	Neddyl block	KLK7 zymogen act	MT1-MMP act inh	DDE Tn7 FP inh	DDE Tn6 FP inh	SKN-1 block	KLK7 act conf	EDANS-DABCYL int	others
COc1ccc(CC(N)c2csc(NC(=O)CCc3ccccc3)n2)cc1 (stereo not drawn)	i	0	-7	-3	-4	4	nt	nt
CCCOc1nc2ccccc2cc1/C=C/C(=O)O	nt	17*	-8	0	-2	5	8	11*
CSc1nnc(-c2ccc(Cl)cc2Cl)o1	i	0	6	-9	-5	20	nt	nt
Cc1cc(NCCCCO)n2c(nc3ccccc32)c1C#N	nt	43*	6	-2	-10	15	47*	37*	EDANS interf=>70
O=c1c2cccc(Cl)c2nc2n1Cc1ccccc1-2	i	0	-3	0	2	-7	nt	nt
c1ccc(Oc2cccc(CN3CCCCC3)c2)cc1	i	0	1	5	4	16	nt	nt
CCc1nc(CN2CCCC(C(=O)c3ccc4c5c(cccc35)CC4)C2)c(C)[nH]1 (stereo not drawn)	nt	15*	2	-5	-5	6	-4	0
CCC(CC)COC(=O)C1=C(C)NC(=O)NC1c1cc(OC)ccc1OC (stereo not drawn)	i	52*	-4	-1	1	8	1	2
NC(=S)NNc1cccc(Cl)c1	i	0	-1	2	7	-6	nt	nt
CCCOc1ccc(-c2c(C(=O)N/N=C/c3ccc(OC)cc3)nnn2-c2nonc2N)cc1	i	57*	2	2	-5	7	-463	-365
Cn1cc(-c2cccc3nncn23)cn1	i	0	3	-3	-1	-7	nt	nt
O=C(c1ccccc1)N1CCSC1=S	i	0	2	0	7	15	nt	nt
C[C@@H]1C(c2ccc(F)cc2)=NN(c2ccccc2)[C@H]1C(=O)N1CCOC1=O	i	21*	4	3	-2	-6	13*	24*
COCCCN1C(=O)C(CC(=O)NC2CCCCC2)CC(C(=O)N2CCCCCC2)=C1C (stereo not drawn)	i	83*	4	-2	4	0	0	-1
